Assay results published in ChEMBL document CHEMBL1126011 (J Med Chem, 1992).

Molecular target: Sodium-dependent dopamine transporter (Rattus norvegicus, UniProt P23977)
Test: Inhibition of [3H]3-beta-(p-fluorophenyl)tropane-2beta-carboxylic acid methyl ester binding to Dopamine transporter in rat striatal membranes.
Assay type: cell membranes, Membrane
Summary of the method: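 Male Sprague-Dawley rat (250-350 g) striata, frozen at -70 °C, homogenized in 10 mM phosphate buffer pH 7.4 with 0.32 M sucrose; 40000g pellet washed, resuspended at 1.0 mg/mL tissue. 0.5 nM [3H]-23 incubated 2 h on ice; filtration onto polyethylenimine-soaked GF/B filters, scintillation counting. IC50 from 10-12-point competition curves, 3-4 assays.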

Sodium-dependent dopamine transporter, sequence (P23977 whole entry): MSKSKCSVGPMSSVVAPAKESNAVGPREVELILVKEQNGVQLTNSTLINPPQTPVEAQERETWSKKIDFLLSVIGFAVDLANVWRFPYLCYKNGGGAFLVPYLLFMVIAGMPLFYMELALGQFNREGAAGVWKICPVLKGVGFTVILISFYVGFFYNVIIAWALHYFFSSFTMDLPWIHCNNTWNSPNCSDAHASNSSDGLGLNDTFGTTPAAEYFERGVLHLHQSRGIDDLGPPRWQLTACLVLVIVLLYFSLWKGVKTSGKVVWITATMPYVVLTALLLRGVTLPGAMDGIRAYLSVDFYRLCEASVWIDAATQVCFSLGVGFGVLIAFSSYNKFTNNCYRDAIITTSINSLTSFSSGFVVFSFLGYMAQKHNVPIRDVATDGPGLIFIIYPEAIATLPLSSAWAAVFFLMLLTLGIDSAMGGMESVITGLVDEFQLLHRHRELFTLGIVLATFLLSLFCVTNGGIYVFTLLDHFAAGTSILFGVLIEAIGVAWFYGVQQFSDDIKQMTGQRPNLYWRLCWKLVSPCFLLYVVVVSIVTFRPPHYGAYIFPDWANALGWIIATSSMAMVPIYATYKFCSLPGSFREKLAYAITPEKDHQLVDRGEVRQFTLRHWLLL

Question: For `CN1[C@@H]2CC[C@H]1C[C@H](OC(=O)c1ccccc1)C2`, which IC50 is on record?
Answer: 5.18 µM

Question: How did the IC50 turn out when `CN1C2CC[C@@H]1C[C@H](OC(=O)c1ccccc1)C2C(=O)OCCc1ccccc1` (stereo partly drawn) was run?
Answer: 0.248 µM

Question: Which IC50 does the source give for `CN1C2CC[C@@H]1C[C@H](OC(=O)c1ccccc1)C2C(=O)OCCCc1ccccc1` (stereo partly drawn) here?
Answer: 0.139 µM

Question: Which IC50 does the source give for `CCCOC(=O)C1C2CC[C@H](C[C@@H]1OC(=O)c1ccccc1)N2C` (stereo partly drawn) here?
Answer: 0.191 µM

Question: For `CN1C2CC[C@@H]1C[C@H](OC(=O)c1ccccc1)C2C(=O)OCc1ccccc1` (stereo partly drawn), which IC50 is on record?
Answer: 0.257 µM

Question: Which IC50 does the source give for `CCOC(=O)C1C2CC[C@H](C[C@@H]1OC(=O)c1ccccc1)N2C` (stereo partly drawn) here?
Answer: 0.13 µM

Question: How did the IC50 turn out when `CN1C2CC[C@@H]1C[C@H](OC(=O)c1ccccc1)C2CO` (stereo partly drawn) was run?
Answer: 0.561 µM

Question: Which IC50 does the source give for `CN1C2CC[C@@H]1C[C@H](OC(=O)c1ccccc1)C2C(=O)Oc1ccccc1` (stereo partly drawn) here?
Answer: 0.112 µM

Question: How did the IC50 turn out when `CN1C2CC[C@@H]1C[C@H](OC(=O)c1ccccc1)C2C(=O)OCCc1ccc(N)cc1` (stereo partly drawn) was run?
Answer: 0.072 µM

Question: How did the IC50 turn out when `CCOC(=O)CCC(=O)Nc1ccc(CCOC(=O)C2C3CC[C@H](C[C@@H]2OC(=O)c2ccccc2)N3C)cc1` (stereo partly drawn) was run?
Answer: 0.086 µM

Question: `CN1C2CC[C@@H]1C[C@H](OC(=O)c1ccccc1)C2C(=O)OCCc1ccc([N+](=O)[O-])cc1` (stereo partly drawn) was tested. Which IC50 did it give?
Answer: 0.601 µM

Question: With `CN1C2CC[C@@H]1C[C@H](OC(=O)c1ccccc1)C2C(=O)OCCc1ccc(Cl)cc1` (stereo partly drawn) as the molecule, how does the IC50 read?
Answer: 0.271 µM

Question: With `CC(=O)OCC1C2CC[C@H](C[C@@H]1OC(=O)c1ccccc1)N2C` (stereo partly drawn) as the molecule, how does the IC50 read?
Answer: 0.272 µM

Question: For `CN1C2CC[C@@H]1C[C@H](OC(=O)c1ccccc1)C2C(=O)OCCc1ccc(N=C=S)cc1` (stereo partly drawn), which IC50 is on record?
Answer: 0.196 µM

Question: Which IC50 does the source give for `CN1C2CC[C@@H]1C[C@H](OC(=O)c1ccccc1)C2C(=O)OCCc1ccc(NC(=O)CBr)cc1` (stereo partly drawn) here?
Answer: 0.061 µM

Question: `CNC(=O)C1C2CC[C@H](C[C@@H]1OC(=O)c1ccccc1)N2C` (stereo partly drawn) was tested. Which IC50 did it give?
Answer: 3.18 µM

Question: How did the IC50 turn out when `CN1C2CC[C@@H]1C[C@H](OC(=O)c1ccccc1)C2C(=O)OCCc1ccc(N=[N+]=[N-])cc1` (stereo partly drawn) was run?
Answer: 0.227 µM

Question: `CN1C2CC[C@@H]1C[C@H](OC(=O)c1ccccc1)C2C(=O)OC/C=C/c1ccccc1` (stereo partly drawn) was tested. Which IC50 did it give?
Answer: 0.371 µM
